ChEMBL document CHEMBL4840316, “Structure-based screening for the discovery of 1,2,4-oxadiazoles as promising hits for the development of new anti-inflammatory agents interfering with eicosanoid biosynthesis pathways” (Eur J Med Chem, 2021)

Legend:
[1] = molecular target: T1, Prostaglandin E synthase (Homo sapiens) (UniProt O14684); assay: Inhibition of mPGES-1 obtained from IL-beta stimulated human A549 cells microsomes assessed as residual activity by measuring conversion of PGH2 to PGE2 at 10 uM by cell-free RP-HPLC method; conditions: Microsome
T1 sequence (whole entry): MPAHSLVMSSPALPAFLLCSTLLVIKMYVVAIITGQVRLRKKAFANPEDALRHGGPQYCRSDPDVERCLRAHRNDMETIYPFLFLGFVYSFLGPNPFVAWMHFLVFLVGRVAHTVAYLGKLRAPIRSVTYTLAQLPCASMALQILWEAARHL
Summary of the method: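 Microsomes from A549 cells stimulated with IL-1β (1 ng/ml) for 48 h. Diluted in 0.1 M potassium phosphate pH 7.4 with 2.5 mM glutathione. Pre-incubated 15 min on ice with compound (single 10 µM, or 0.03–10 µM for the curve) or 1% DMSO. 20 µM PGH2 added for 1 min; stopped with FeCl3/citric acid containing 11β-PGE2 standard. PGE2 measured by SPE and RP-HPLC. n = 3.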

[2] = molecular target: T2, Polyunsaturated fatty acid 5-lipoxygenase (Homo sapiens) (UniProt P09917); assay: Inhibition of 5-LO in A23187-stimulated human intact neutrophils assessed as reduction in LTB4/5-HETE formation by measuring residual activity at 10 uM measured after 20 mins by RP-HPLC method; type: tissue-based; conditions: Neutrophil
T2 sequence (whole entry): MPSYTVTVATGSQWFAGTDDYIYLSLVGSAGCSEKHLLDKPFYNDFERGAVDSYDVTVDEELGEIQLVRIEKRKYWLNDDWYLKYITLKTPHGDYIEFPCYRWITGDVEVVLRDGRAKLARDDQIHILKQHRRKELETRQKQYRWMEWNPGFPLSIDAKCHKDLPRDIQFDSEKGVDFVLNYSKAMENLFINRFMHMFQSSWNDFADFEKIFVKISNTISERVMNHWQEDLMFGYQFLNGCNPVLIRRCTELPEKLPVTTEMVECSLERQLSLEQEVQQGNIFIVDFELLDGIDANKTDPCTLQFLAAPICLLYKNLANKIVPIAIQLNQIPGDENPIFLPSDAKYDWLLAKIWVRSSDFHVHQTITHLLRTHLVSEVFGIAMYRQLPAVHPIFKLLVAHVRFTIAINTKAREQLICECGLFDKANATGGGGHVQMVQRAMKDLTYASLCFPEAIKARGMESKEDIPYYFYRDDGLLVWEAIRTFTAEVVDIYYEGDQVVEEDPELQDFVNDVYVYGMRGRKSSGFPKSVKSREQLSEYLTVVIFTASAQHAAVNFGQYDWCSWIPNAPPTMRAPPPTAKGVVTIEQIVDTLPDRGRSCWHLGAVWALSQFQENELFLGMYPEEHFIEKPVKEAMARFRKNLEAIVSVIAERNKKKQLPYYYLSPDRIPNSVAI
Summary of the method: (§1)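 Human neutrophils at 5 × 10^6/mL in PBS with 0.1% glucose and 1 mM CaCl2. Pre-incubated with compound or 0.1% DMSO for 10 min at 37 °C. Stimulated with 2.5 µM A23187, with or without 20 µM AA, for 10 min at 37 °C. Stopped with cold methanol; PGB1 internal standard. LTB4, its trans isomers and 5-HETE quantified by SPE and RP-HPLC; % of control.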

[3] = molecular target: T2, Polyunsaturated fatty acid 5-lipoxygenase (Homo sapiens); assay: Inhibition of 5-LO in A23187/AA-stimulated human intact neutrophils assessed as reduction in LTB4/5-HETE formation by measuring residual activity at 10 uM measured after 20 mins by RP-HPLC method; type: tissue-based; conditions: Neutrophil; summary of the method: as §1
[4] = molecular target: T2, Polyunsaturated fatty acid 5-lipoxygenase (Homo sapiens); assay: Inhibition of 5-LO (unknown origin) expressed in Escherichia coli BL21 assessed as residual activity at 10 uM by RP-HPLC method relative to control
Summary of the method: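 Human recombinant 5-LO expressed in E. coli BL21 and purified on ATP-agarose. 0.5 µg enzyme in 1 mL PBS + 1 mM EDTA pre-incubated with compound or 0.1% DMSO for 10 min on ice. Reaction started with 20 µM AA and 2 mM CaCl2, run 10 min at 37 °C, stopped with ice-cold methanol. Products analysed; activity as % of control.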

[5] = molecular target: T3, Bifunctional epoxide hydrolase 2 (Homo sapiens) (UniProt P34913); assay: Inhibition of recombinant human sEH expressed in sf9 insect cells assessed as residual activity at 10 uM using PHOME as substrate preincubated for 15 mins followed by substrate addition and measured after 60 mins relative to control; conditions: time 75.0 min
T3 sequence (whole entry): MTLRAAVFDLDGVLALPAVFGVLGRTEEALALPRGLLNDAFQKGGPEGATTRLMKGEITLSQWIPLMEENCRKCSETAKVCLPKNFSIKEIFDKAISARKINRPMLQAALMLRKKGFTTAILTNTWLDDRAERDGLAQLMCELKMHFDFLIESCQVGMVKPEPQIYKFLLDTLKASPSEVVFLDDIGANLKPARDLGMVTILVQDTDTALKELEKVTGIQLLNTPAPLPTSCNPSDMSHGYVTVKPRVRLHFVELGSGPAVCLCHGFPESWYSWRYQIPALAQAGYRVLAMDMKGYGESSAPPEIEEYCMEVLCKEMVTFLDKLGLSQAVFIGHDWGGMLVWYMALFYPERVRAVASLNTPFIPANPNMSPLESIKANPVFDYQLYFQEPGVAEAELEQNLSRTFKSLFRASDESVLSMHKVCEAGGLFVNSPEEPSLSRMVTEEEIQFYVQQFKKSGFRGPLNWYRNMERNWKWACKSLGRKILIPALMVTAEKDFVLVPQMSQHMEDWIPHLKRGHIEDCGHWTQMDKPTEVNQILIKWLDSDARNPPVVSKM
Summary of the method: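 Human recombinant sEH from baculovirus-infected Sf9 cells, affinity-purified. Diluted in 25 mM Tris pH 7 with 0.1 mg/mL BSA. Pre-incubated 15 min at room temperature with 10 µM compound or 0.1% DMSO. 50 µM PHOME added, run 60 min at room temperature, stopped with ZnSO4. Fluorescence read at ex 330 / em 465 nm.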

Monocyte = assay: Cytotoxicity against human monocyte cells assessed as cell viability at 10 uM measured after 24 hrs by MTT assay; type: cell-based
Summary of the method: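 Human monocytes isolated from PBMC by adherence, 0.2 × 10^6 per well in buffer. Exposed to 10 µM compound or 0.5% DMSO for 24 h (37 °C, 5% CO2). MTT for 2 h, then SDS lysis (10%, pH 4.5) for 17 h. Absorbance read at 570 nm; viability as % of vehicle, n = 3.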

A549 = assay: Cytotoxicity against human A549 cells assessed as cell viability at 10 uM measured after 48 hrs by MTT assay; type: cell-based; conditions: a549, 48 h
Summary of the method: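 A549 cells in DMEM + 10% FBS, 2 × 10^4 per well, seeded in triplicate. Exposed to 10 µM compound or 0.1% DMSO for 48 h at 37 °C, 5% CO2. MTT added for 1 h, formazan dissolved in DMSO, absorbance read at 570 nm. Viability given as % of vehicle, n = 3.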

[6] = molecular target: Prostaglandin G/H synthase 1 (Ovis aries) (UniProt P05979); assay: Inhibition of ovine COX-1 assessed as residual activity at 10 uM using arachidonic acid as substrate preincubated for 5 mins by RP-HPLC method relative to control; conditions: time 10.0 min
Sequence of Prostaglandin G/H synthase 1 (Ovis aries) (P05979 whole entry, looked up): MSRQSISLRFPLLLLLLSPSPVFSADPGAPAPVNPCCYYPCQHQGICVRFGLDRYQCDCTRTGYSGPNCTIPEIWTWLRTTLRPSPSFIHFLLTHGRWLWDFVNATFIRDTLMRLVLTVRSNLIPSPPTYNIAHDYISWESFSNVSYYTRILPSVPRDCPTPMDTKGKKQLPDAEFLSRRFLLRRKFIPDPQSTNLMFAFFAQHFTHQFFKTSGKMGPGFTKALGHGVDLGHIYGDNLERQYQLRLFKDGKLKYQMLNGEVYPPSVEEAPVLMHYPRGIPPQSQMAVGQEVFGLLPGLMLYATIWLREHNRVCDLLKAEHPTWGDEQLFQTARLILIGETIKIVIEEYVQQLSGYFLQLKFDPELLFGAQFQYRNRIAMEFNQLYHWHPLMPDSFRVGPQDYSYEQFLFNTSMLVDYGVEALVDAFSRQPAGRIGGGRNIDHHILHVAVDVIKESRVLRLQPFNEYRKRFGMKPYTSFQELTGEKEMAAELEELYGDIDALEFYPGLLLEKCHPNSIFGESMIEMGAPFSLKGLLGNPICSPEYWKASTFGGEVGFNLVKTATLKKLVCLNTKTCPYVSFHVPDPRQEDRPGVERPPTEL

How did the Activity [1] turn out when `Oc1cccc(CCc2nc(-c3ccc(-c4ccsc4)cc3)no2)c1` was run?
The Activity was 76.4%.

And the Activity [2]?
Its Activity is 19.9%.

And the Activity [3]?
Its Activity is 14.9%.

And the Activity [4]?
Its Activity is 105%.

And the Activity [5]?
Its Activity is greater than 50%.

What about the Activity (Monocyte) of the same compound?
Its Activity is “Non-Toxic”.

And the Activity (A549)?
Its Activity is “Non-Toxic”.

What about the Activity [6] of the same compound?
Its Activity is 47.7%.

Which Activity [1] does the source give for `Oc1c(F)c(F)cc(-c2nc(-c3ccc(-c4ccsc4)cc3)no2)c1F` here?
The Activity was 25.4%.

And the Activity [2]?
The Activity was 1.7%.

What about the Activity [3] of the same compound?
The Activity was 18.5%.

And the Activity [4]?
Its Activity is 10.3%.

What about the Activity [5] of the same compound?
The Activity was greater than 50%.

What about the Activity (Monocyte) of the same compound?
Its Activity is “Non-Toxic”.

And the Activity (A549)?
Its Activity is “Non-Toxic”.

What about the Activity [6] of the same compound?
The Activity was 34.7%.
